From ChEMBL document CHEMBL4118036, “α-Glucosidase Inhibitors from Salvia circinata” (J Nat Prod, 2017)
Active and inactive are the calls of the source. The rule behind the calls is not given here.

Experiments:
[1] = Inhibition of rat intestinal alpha-glucosidase using p-nitrophenyl-alpha-D-glucopyranoside as substrate pretreated for 10 mins followed by substrate addition measured after 30 mins
Method in brief: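 Rat intestinal acetone powder (40 mg/mL in 100 mM PBS, pH 7) as enzyme source. Test agents were dissolved in PBS or MeOH–PBS (1:1), then preincubated with the enzyme for 10 min at 37 °C. p-Nitrophenyl-α-D-glucopyranoside was added (20 mM stock in PBS) and incubated for 30 min at 37 °C. Absorbance read at 405 nm; IC50 derived per earlier reports.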

Alpha-glucosidase = biological target: T1, Alpha-glucosidase (Blautia obeum, UniProt A0A173Z7B1); assay: Inhibition of recombinant Ruminococcus obeum ATCC 29174 alpha-glucosidase expressed in Escherichia coli BL21(DE3) using p-nitrophenyl-alpha-D-glucopyranoside as substrate pretreated for 10 mins followed by substrate addition measured after 3 hrs; design: species or system Blautia obeum ATCC 29174
T1 sequence (A0A173Z7B1 whole entry): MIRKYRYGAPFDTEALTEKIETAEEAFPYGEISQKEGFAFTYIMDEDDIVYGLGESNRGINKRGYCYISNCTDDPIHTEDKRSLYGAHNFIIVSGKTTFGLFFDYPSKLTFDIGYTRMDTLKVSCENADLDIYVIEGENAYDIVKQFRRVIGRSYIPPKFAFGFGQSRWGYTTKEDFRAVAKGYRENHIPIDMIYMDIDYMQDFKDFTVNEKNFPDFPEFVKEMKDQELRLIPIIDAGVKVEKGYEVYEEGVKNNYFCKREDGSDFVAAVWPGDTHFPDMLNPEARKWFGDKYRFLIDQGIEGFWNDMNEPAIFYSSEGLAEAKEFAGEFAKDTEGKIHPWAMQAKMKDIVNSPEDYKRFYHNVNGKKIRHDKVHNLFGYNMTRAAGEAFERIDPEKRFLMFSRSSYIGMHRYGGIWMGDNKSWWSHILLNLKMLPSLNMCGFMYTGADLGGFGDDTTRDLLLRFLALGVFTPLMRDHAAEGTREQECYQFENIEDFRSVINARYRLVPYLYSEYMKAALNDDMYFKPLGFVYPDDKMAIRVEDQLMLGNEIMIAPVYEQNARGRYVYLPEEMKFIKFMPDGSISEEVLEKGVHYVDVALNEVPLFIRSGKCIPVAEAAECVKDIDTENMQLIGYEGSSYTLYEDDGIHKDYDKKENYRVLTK
Method in brief: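 Enzyme from E. coli BL21-DE3/pET12b grown in LB at 37 °C and induced with 0.5 mM IPTG for 8 h. Cells were sonicated in 50 mM bis-TRIS propane pH 8.0 and the lysate clarified. Enzyme (5.2 mg/mL) was preincubated with test agents for 10 min at 37 °C. pNP-α-glucoside was added (20 mM stock) and incubated for 3 h at 37 °C.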

Mus musculus [2] = assay: Antihyperglycemic activity in ig dosed ICR mouse assessed as reduction in postprandial blood glucose levels pretreated for 30 mins followed by oral sucrose challenge measured at 30 mins interval for 120 mins by OSTT; type: functional, organism-based
Rattus norvegicus = organism: Rattus norvegicus; assay: Potency index, ratio of acarbose IC50 to test compound IC50 for rat intestinal alpha-glucosidase
Mus musculus [3] = assay: Antihyperglycemic activity in ICR mouse assessed as reduction in postprandial blood glucose levels at 5 mg/kg, ig pretreated for 30 mins followed by oral sucrose challenge measured at 30 mins interval for 120 mins by OSTT; type: functional, organism-based

IC50 [1] [µM]	SMILES	also measured
100	C[C@H]1O[C@H](O[C@H]2[C@H](O)[C@@H](O)[C@@H](O[C@H]3[C@H](O)[C@@H](O)C(O)O[C@@H]3CO)O[C@@H]2CO)[C@H](O)[C@@H](O)[C@@H]1N[C@H]1C=C(CO)[C@@H](O)[C@H](O)[C@H]1O (stereo partly specified) [ACARBOSE]	Activity (Mus musculus [3]): Active
> 10000	COC1OC(=O)C=C1CC[C@]1(C)[C@H](C)CC[C@@]23COC(=O)C2=C[C@@H](O[C@@H]2O[C@H](CO)[C@@H](O)[C@H](O)[C@H]2O)C[C@@H]31 (stereo partly specified)	–
> 10000	CC(=O)CC[C@]1(C)[C@H](C)CC[C@@]23COC(=O)C2=C[C@@H](O[C@@H]2O[C@H](CO)[C@@H](O)[C@H](O)[C@H]2O)C[C@@H]31	–

Second part, the molecule before the results:

SMILES	IC50 [1] [µM]	also measured
C[C@@H]1CC[C@@]23COC(=O)C2=C[C@@H](O[C@@H]2O[C@H](CO)[C@@H](O)[C@H](O)[C@H]2O)C[C@@H]3[C@]1(C)CCc1ccoc1	500	IC50 (Alpha-glucosidase): 400 µM; Activity (Mus musculus [2]): Dose-dependent effect
COc1ccc(-c2cc(=O)c3c(O)c(O)c(OC)cc3o2)cc1OC	1800	–
CO[C@@H]1C=C(CC[C@]2(C)[C@H](C)CC[C@@]34COC(=O)C3=C[C@@H](O[C@@H]3O[C@H](CO)[C@@H](O)[C@H](O)[C@H]3O)C[C@@H]42)C(=O)O1	> 10000	–
COc1cc(-c2cc(=O)c3c(O)c(O)c(OC)cc3o2)ccc1Oc1ccc(-c2cc(=O)c3c(O)c(O)c(OC)cc3o2)cc1OC	39	Ratio IC50 (Rattus norvegicus): 2.5
C[C@@H]1CC[C@@]23COC(=O)C2=C[C@@H](O[C@@H]2O[C@H](CO)[C@@H](O)[C@H](O)[C@H]2O)C[C@@H]3[C@]1(C)CCC1=CCOC1=O	> 10000	–
O=c1cc(-c2ccc(O)cc2)oc2cc(O[C@@H]3O[C@H](CO)[C@@H](O)[C@H](O)[C@H]3O)cc(O)c12 [APIGETRIN]	200	–
COc1cc2oc(-c3ccc(O)c(O)c3)cc(=O)c2c(O)c1O	810	IC50 (Alpha-glucosidase): 60 µM; Activity (Mus musculus [2]): Dose-dependent effect
